Experimental data taken from ChEMBL document CHEMBL1123703, “Hydroxamic acid inhibitors of 5-lipoxygenase” (J Med Chem, 1987).

What was measured:
[1] = target: T1, Polyunsaturated fatty acid 5-lipoxygenase (Rattus norvegicus, UniProt P12527); assay: In vitro inhibitory activity against RBL-1 5-LO; format: cell-based
T1 sequence (P12527 whole entry): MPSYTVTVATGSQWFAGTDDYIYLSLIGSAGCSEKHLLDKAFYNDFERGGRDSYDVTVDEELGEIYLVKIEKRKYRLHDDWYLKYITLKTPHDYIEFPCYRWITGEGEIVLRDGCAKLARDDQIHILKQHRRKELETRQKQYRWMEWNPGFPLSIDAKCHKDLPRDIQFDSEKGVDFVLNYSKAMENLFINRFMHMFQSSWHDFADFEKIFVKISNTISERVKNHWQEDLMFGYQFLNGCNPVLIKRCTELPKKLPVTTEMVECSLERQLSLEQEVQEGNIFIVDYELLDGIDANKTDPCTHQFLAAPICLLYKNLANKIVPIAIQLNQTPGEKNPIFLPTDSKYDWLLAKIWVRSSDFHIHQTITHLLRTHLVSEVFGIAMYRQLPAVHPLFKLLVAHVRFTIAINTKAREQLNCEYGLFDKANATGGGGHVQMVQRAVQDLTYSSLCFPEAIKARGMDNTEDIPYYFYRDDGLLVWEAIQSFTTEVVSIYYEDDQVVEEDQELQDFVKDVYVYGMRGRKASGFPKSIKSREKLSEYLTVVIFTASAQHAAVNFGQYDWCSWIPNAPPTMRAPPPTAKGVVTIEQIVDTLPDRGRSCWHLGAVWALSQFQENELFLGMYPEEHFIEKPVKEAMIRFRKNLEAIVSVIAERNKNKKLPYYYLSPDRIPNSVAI

[2] = target: T2, Polyunsaturated fatty acid 5-lipoxygenase (Rattus norvegicus) (UniProt P12527); assay: Percent inhibition against RBL-1 5-LO in vitro at 300 uM; format: cell-based
T2 sequence (whole entry): T1 sequence (P12527 whole entry)
Procedure, shortened: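 20000g supernatant from 1.5 million homogenized RBL-1 cells, with test compound, in 200-μL incubations. Reactions were started with radiolabeled arachidonic acid and stopped by acidification and ether extraction. Products were separated from unconverted substrate by TLC and counted by liquid scintillation. Inhibition was taken from product formed with versus without inhibitor. Run in triplicate.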

[3] = target: T2, Polyunsaturated fatty acid 5-lipoxygenase (Rattus norvegicus); assay: Percent inhibition against RBL-1 5-LO in vitro at 100 uM; format: cell-based
Procedure, shortened: (§1)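 200-μL incubations held the 20000g supernatant of 1.5 million homogenized RBL-1 cells plus compound. Radiolabeled arachidonic acid started the reaction; acidification and ether extraction ended it. Product was resolved by TLC and counted by liquid scintillation, in triplicate. Inhibition was taken from the ratio of product formed with and without inhibitor.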

[4] = target: T2, Polyunsaturated fatty acid 5-lipoxygenase (Rattus norvegicus); assay: Percent inhibition against RBL-1 5-LO in vitro at 10 uM; format: cell-based; procedure, shortened: as §1
[5] = target: T1, Polyunsaturated fatty acid 5-lipoxygenase; assay: Compound was tested for its inhibition activity against the 5-LO in isolated enzyme
Procedure, shortened: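 5-LO from the 20000g supernatant of 1.5 million homogenized RBL-1 cells, in 200-μL incubations across a range of compound concentrations. Reaction started with radiolabeled arachidonic acid and stopped by acidification and ether extraction. Products were separated from substrate by TLC and counted by liquid scintillation, in triplicate.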

[6] = target: T2, Polyunsaturated fatty acid 5-lipoxygenase (Rattus norvegicus); assay: Compound was tested for the percent of inhibition against 5-LO at 10 uM; procedure, shortened: as §1
[7] = target: Prostaglandin G/H synthase 1 (Ovis aries) (UniProt P05979); assay: Compound was tested for the percent of inhibition against sheep seminal vesicle cyclooxygenase at 100 uM
Prostaglandin G/H synthase 1 (Ovis aries), sequence (P05979 whole entry, looked up): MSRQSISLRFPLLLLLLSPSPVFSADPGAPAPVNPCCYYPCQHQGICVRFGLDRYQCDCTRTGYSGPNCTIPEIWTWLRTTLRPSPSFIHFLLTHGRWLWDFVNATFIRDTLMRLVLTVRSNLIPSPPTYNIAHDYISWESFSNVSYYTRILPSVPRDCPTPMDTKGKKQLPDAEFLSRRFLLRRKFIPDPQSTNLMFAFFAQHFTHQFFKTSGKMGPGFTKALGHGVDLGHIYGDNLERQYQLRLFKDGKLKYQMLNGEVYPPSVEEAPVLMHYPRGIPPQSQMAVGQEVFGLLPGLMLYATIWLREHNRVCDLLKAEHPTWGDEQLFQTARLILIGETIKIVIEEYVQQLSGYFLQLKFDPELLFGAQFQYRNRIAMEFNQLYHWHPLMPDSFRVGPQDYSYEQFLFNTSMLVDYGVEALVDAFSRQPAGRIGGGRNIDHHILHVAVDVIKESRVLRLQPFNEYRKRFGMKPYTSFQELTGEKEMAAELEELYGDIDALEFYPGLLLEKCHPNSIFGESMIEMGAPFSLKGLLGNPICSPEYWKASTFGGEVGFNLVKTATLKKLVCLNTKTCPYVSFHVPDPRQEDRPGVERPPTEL

[8] = target: T1, Polyunsaturated fatty acid 5-lipoxygenase; assay: Compound was tested for its inhibition activity against 5-LO of the whole cell in vitro in rat.
[9] = target: T3, Polyunsaturated fatty acid lipoxygenase ALOX12 (Homo sapiens) (UniProt P18054); assay: Compound was tested for the percent of inhibition against 12-LO at 10 uM; format: functional
T3 sequence (whole entry): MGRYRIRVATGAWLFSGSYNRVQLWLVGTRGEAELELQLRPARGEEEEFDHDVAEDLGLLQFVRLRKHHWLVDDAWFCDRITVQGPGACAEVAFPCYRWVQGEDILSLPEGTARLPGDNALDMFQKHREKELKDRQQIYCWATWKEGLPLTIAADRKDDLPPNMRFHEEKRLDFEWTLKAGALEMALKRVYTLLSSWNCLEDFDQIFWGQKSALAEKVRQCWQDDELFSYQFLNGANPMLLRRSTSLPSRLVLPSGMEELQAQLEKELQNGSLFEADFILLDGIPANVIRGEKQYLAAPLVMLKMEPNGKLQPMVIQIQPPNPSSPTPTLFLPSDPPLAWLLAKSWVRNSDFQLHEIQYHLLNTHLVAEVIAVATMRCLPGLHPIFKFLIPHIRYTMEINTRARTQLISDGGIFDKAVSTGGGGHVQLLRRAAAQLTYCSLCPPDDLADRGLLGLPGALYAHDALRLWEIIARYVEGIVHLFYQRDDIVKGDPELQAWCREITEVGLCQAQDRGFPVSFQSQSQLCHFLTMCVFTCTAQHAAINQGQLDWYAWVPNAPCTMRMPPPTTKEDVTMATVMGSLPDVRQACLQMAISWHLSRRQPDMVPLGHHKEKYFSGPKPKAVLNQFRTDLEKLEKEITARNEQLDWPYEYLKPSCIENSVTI
Procedure, shortened: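 The RBL-1 enzyme was replaced by human platelet 12-lipoxygenase, soybean 15-lipoxygenase or sheep seminal vesicle cyclooxygenase. Reactions were started with radiolabeled arachidonic acid and stopped by acidification and ether extraction. Products were separated by TLC and counted by liquid scintillation, in triplicate. Inhibition was taken from the ratio of product formed with and without inhibitor.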

[10] = tested on: Seed linoleate 15-lipoxygenase (Glycine max); assay: Compound was tested for the percent of inhibition against soybean 15-LO (at 100 uM)
[11] = target: T2, Polyunsaturated fatty acid 5-lipoxygenase (Rattus norvegicus); assay: Percent inhibition against RBL-1 5-LO in vitro at 30 uM; format: cell-based; procedure, shortened: as §1

Compound | IC50 [1] [µM] | other results
O=C(NO)c1ccc(Br)cc1 | 14 | –
CO/C(=N\O)c1ccc2ccccc2c1 | – | inhibition [2]: 74%
CCCCCCCOc1ccc2cc(C(=O)NO)ccc2c1 | 6.5 | –
CC(C)N(O)C(=O)/C=C/c1ccc2ccccc2c1 | 0.082 | –
O=C(Cc1ccccc1)NO [PHENYLACETOHYDROXAMIC ACID] | 300 | –
O=C(/C=C/c1ccccc1)NO | 12 | –
O=C(NO)c1ccc([N+](=O)[O-])cc1 | 23 | –
O=C(CO)c1ccc2ccccc2c1 | – | inhibition [3]: 15%
Nc1ccc(C(=O)NO)cc1 | > 400 | –
N#Cc1ccc(C(=O)NO)cc1 | 61 | –
O=C(NO)c1ccc(C(F)(F)F)cc1 | 27 | –
O=C(/C=C/c1ccc2ccccc2c1)N(O)c1ccccc1 | 0.052 | –
O=C(NO)c1ccccc1 [BENZOHYDROXAMATE] | 110 | –
CCCCCCCCCCCCOc1ccc2cc(C(=O)NO)ccc2c1 | – | inhibition [4]: 11%
O=C(NO)c1ccc(O)cc1 | 190 | –
CCCCCCCCCOc1ccc2cc(C(=O)NO)ccc2c1 | – | inhibition [4]: 33%
O=C(Cc1ccc2ccccc2c1)NO | 19 | –
O=C(CCCc1ccccc1)NO [PHENYLBUTYRYLHYDROXAMIC ACID] | 27 | –
O=C(CCc1ccccc1)NO | 87 | –
O=C(/C=C/c1ccc2ccccc2c1)N(O)C1CCCCC1 | 0.1 | –
Cc1ccc(C(=O)NO)cc1 | 65 | –
O=S(=O)(NO)c1ccc2ccccc2c1 | – | inhibition [3]: 51%
O=C(O)c1ccc2ccccc2c1 | – | inhibition [2]: 0%

Compound | IC50 [1] [µM] | other results
Cc1cc(C)c(-c2ccc(/C=C/C(=O)N(C)O)cc2)c(C)c1 | 0.022 | –
O=C(NO)c1ccc(-c2ccccc2)cc1 | – | IC50 [5]: 4 µM; inhibition [6]: 86%; inhibition [7]: 50%; IC50 [8]: 3.3 µM; inhibition [9]: 86%; inhibition [10]: 30%
O=C(Cc1cccc2ccccc12)NO | 27 | –
O=C(C#Cc1ccccc1)NO | 46 | –
Cc1cc(C)c(-c2ccc(C(=O)NO)cc2)c(C)c1 | 0.29 | –
COc1ccc2cc(C(=O)NO)ccc2c1 | 8.2 | –
CN(O)C(=O)c1ccc2ccccc2c1 | 1.3 | –
C/C(=C\c1ccc2ccccc2c1)C(=O)N(C)O | 0.47 | –
CN(O)C(=O)/C=C/c1ccc2ccccc2c1 | 0.1 | –
CN(O)S(=O)(=O)c1ccc2ccccc2c1 | – | inhibition [11]: 6%
O=C(NO)c1ccc(-c2ccc3ccccc3c2)cc1 | 0.33 | –
CCCCCCCCOc1ccc2cc(C(=O)NO)ccc2c1 | 7.1 | –
O=C(/C=C\c1ccccc1)NO | 31 | –
CCCCC/C=C\CCOc1ccc2cc(C(=O)NO)ccc2c1 | 2.9 | –
O=C(NO)c1cccc2ccccc12 | 43 | –
Cc1cc(C)c(-c2ccc(C(=O)N(C)O)cc2)c(C)c1 | 0.064 | –
NC(=O)c1ccc2ccccc2c1 | – | inhibition [2]: 9%
O=C(NO)c1ccc(I)cc1 | 15 | –
O=C(NO)c1ccc2ccccc2c1 | 14 | –
O=C(NO)c1ccc(-c2cccc3ccccc23)cc1 | 0.18 | –
NNC(=O)c1ccc2ccccc2c1 | – | inhibition [2]: 6%
C/C(=C\C(=O)N(C)O)c1ccc2ccccc2c1 | 0.12 | –
CONC(=O)c1ccc2ccccc2c1 | – | inhibition [11]: 0%
